# Measurements of several laboratories.
# Each line is one published result; the experiments were not run side by side.
# Spike glycoprotein: Spike glycoprotein (Severe acute respiratory syndrome coronavirus 2, UniProt P0DTC2)
Compound,target,assay,setting,quantity,value
C=C[C@@](C)(/C=C/c1ccc(O)cc1)CCC=C(C)C,Spike glycoprotein,binding,,kon,1190 M⁻¹ s⁻¹
CCCCCCCCCCCCCCCCCCCCCCCCCC(=O)N[C@@H](CO[C@H]1O[C@H](CO)[C@H](O)[C@H](O)[C@H]1O)[C@H](O)[C@H](O)CCCCCCCCCCCCCC,"Cd1d1 (Mus musculus, UniProt P11609)","binding, SPR",,kon,63000 M⁻¹ s⁻¹
COc1ncccc1-c1cnn2ccc(N3CCN(C(=O)OC(C)C)CC3)nc12,"Serine/threonine-protein kinase RIO1 (RIOK1, Homo sapiens, UniProt Q9BRS2)","binding, competition with immobilised ligand",1 µM,remaining binding,3.9%
Cc1nn(C)cc1-c1nc2c(N3CCN(Cc4ccc(Cl)cc4)CC3)c(Cl)cnc2[nH]1,"Tyrosine-protein kinase ABL1, non-phosphorylated (ABL1, Homo sapiens, UniProt P00519, H396P)","binding, competition with immobilised ligand",1 µM,remaining binding,100%
O=c1cc(-c2ccccc2)oc2c(O)c(O)ccc12,Spike glycoprotein,"binding, BLI",,koff,0.0482 s⁻¹
Cn1cc(-c2cc(F)cc(N3CCn4c(cc5c4CCCC5)C3=O)c2CO)cc(Nc2ccc(N3CCN(C4COC4)CC3)cn2)c1=O,"Tyrosine-protein kinase ABL1 (ABL1, Homo sapiens, UniProt P00519, E255K)","enzyme activity, inhibitor",0.1 µM,inhibition,1%
CC[C@H](C)[C@@H]1NC(=O)[C@H](Cc2ccc(O)cc2)NC(=O)[C@H](C(C)C)NC(=O)[C@H]([C@@H](C)CC)NC(=O)[C@H](CO)NC(=O)[C@H](Cc2ccc(O)cc2)NC(=O)CSC[C@@H](C(N)=O)NC(=O)CNC(=O)[C@H](CCCNC(=N)N)NC(=O)CNC(=O)[C@H](C(C)C)NC(=O)[C@H](Cc2ccccc2)NC(=O)[C@H](CCCNC(=N)N)NC(=O)[C@H](C(C)C)NC(=O)[C@H](CCC(=O)O)NC(=O)CNC(=O)[C@H](CCCCN)NC1=O,Spike glycoprotein,binding,,koff,0.0058 s⁻¹
C#Cc1n[nH]c2c(-c3cn(C(C)c4ccccn4)c(=O)[nH]c3=O)cc(F)cc12 (stereo not shown),"Receptor tyrosine-protein kinase erbB-2 (ERBB2, Homo sapiens, UniProt P04626)","enzyme activity, inhibitor",1 µM,inhibition,-4.5%
C=C1C[C@@]23CC[C@H]4[C@@](C)(CCC[C@@]4(C)C(=O)O[C@@H]4O[C@H](CO)[C@@H](O)[C@H](O)[C@H]4O)[C@@H]2CC[C@]1(O[C@@H]1O[C@H](CO)[C@@H](O)[C@H](O)[C@H]1O)C3,Spike glycoprotein,"binding, BLI",,koff,0.122 s⁻¹
Cn1cc(-c2cccc(N3CCc4c(sc5c4CC(C)(C)C5)C3=O)c2CO)cc(Nc2ccncn2)c1=O,"Serine/threonine-protein kinase WNK2 (WNK2, Homo sapiens, UniProt Q9Y3S1)","enzyme activity, inhibitor",1 µM,inhibition,2%
O=C1c2c(O)cccc2C([C@@H]2O[C@H](CO)[C@@H](O)[C@H](O)[C@H]2O)c2cc(CO)cc(O)c21 (stereo partly shown),Spike glycoprotein,"binding, BLI",,koff,0.0217 s⁻¹
CC[C@H](C)[C@@H]1NC(=O)[C@H](C)NC(=O)[C@H](CCCCN)NC(=O)[C@H](Cc2c[nH]c3ccccc23)NC(=O)[C@H](CC(C)C)NC(=O)[C@H](CC(C)C)NC(=O)[C@H](C(C)C)NC(=O)[C@H](CC(=O)O)NC(=O)[C@H](Cc2ccccc2)NC(=O)[C@H](Cc2ccc(O)cc2)NC(=O)[C@@H](Cc2ccc(O)cc2)NC(=O)CSC[C@@H](C(N)=O)NC(=O)[C@H](CO)NC1=O,Spike glycoprotein,binding,,koff,0.065 s⁻¹
Nc1ncc(-c2nc(N3CCOCC3)nc(N3CCOCC3)n2)c(C(F)F)n1,"Tyrosine-protein kinase ABL1, non-phosphorylated (ABL1, Homo sapiens, UniProt P00519)","binding, competition with immobilised ligand",10 µM,remaining binding,70%
